Sampled rows, rich in hits. Any-hit rate of the full collection: about 4.2%.
TAAR1 antagonist: human TAAR1 antagonists, primary screen, Fluo-8 calcium fluorescence, CHO RD-HGA16 cells; Trace amine-associated receptor 1 (Homo sapiens), Q96RJ0; 1.5% of 360,000 active; antagonist; inhibition, % at 3 µM; AID 624466, 2012;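 active means inhibition above a per-plate cutoff, the mean inhibition of test compounds on that plate plus 3 SD, cut at about 49% in these data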;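 further: 0% = DMSO plus EC80 beta-PEA response and 100% = DMSO alone without agonist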
Target sequence (Q96RJ0 whole entry, looked up): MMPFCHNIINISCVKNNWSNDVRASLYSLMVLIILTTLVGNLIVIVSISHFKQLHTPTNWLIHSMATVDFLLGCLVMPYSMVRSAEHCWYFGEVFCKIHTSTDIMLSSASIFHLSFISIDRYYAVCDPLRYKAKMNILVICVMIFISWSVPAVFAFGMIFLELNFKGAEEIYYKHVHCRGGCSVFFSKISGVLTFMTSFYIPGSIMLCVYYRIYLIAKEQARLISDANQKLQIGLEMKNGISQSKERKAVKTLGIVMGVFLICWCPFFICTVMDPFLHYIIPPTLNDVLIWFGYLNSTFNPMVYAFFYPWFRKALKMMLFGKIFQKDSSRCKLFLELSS
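Test system: RD-HGA16 CHO cells with stable hTAAR1 and Gα16 / Probe or stimulus: EC80 β-phenethylamine stimulus / Times: seeding 17-24 h prior, 75-min 37 °C, 30-min RT dye loading / Detection: Fluo-8 calcium-sensitive fluorescence / Read-out basis: % inhibition scaled between DMSO and EC80 PEA controls / Repeats: singlicate, one well per test compound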
CHO parental Ca: ATP-evoked calcium signal inhibitors, parental CHO, primary screen, counter-screen for OX1R antagonist project, cell-based, fluorescence, Fluo-8 calcium dye; parental CHO-K1, ATP-induced calcium, Fluo-8 fluorescence; inhibition, % at 5.6 µM; 0.63% of 330,000 active; AID 463079, 2010;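 active means inhibition above that plate's mean sample inhibition plus 3 SD, cut at about 26% in these data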;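 further: 0% = ATP-challenged DMSO wells and 100% = DMSO wells without ATP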
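Material – parental CHO cells · Reagent – ATP stimulus · Compound – single nominal dose of 5.6 µM per compound · Detection – Fluo-8 fluorescence · Read-out basis – percent inhibition of calcium signal · Controls – ATP-challenged DMSO wells low, unchallenged DMSO wells high · Repeats – no replicates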
OX1R antag-1: antagonists of human orexin 1 receptor (OX1R); 1.8% of 330,000 active; AID 485270, 2010; OX1R-expressing cells, FRET antagonist read-out; inhibition, % at 6.6 µM; Orexin/Hypocretin receptor type 1 (Homo sapiens), O43613; in the data active means inhibition mostly above about 38%, no sharp cut-off; inactive means mostly below about 40%;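 further: 0% = agonist challenge alone and 100% = reference antagonist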
GalR3 antag: GalR3 antagonists in HEK293 cells, primary screen, cell-based, fluorescence readout. Galanin receptor type 3 (Homo sapiens), O60755. HEK293 GalR3-CNG cAMP membrane potential fluorescence; galR3 body fused to GalR1 C-terminus. inhibition, % at 3 µM. 0.44% of 360,000 active. AID 651719, 2012;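 active means inhibition above the screen-wide average plus 3 SD, cut at about 13% in these data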;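 further: forskolin and galanin both at EC90 stimulate the cells; cAMP rise reported by CNG channel membrane potential dye signal; 0% = forskolin plus galanin with DMSO and 100% = forskolin alone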
Target sequence (O60755 1-299 limits assumed): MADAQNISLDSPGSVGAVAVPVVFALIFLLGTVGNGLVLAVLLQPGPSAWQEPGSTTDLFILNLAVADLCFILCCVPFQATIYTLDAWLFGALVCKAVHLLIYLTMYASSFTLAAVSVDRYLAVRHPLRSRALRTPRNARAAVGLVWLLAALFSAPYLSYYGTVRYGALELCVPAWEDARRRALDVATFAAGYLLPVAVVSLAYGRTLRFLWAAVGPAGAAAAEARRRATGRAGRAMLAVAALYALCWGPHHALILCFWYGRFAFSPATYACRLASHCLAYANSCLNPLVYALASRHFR
TAAR1 agonist: human TAAR1 agonists, primary screen, Fluo-8 calcium fluorescence, CHO RD-HGA16 cells; 0.99% of 360,000 active; vehicle wells 0%, saturating PEA agonist 100%; activation, % at 3 µM; AID 624467, 2012;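 active means activation above the mean activation of all test compounds in the run plus 3 SD, cut at about 38% in these data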
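System: CHO RD-HGA16 cells carrying human TAAR1 plus Gα16; Incubation: 17-24 h seeding, 75 min 37 °C dye, 30 min RT; Measured by: Fluo-8 fluorescence, 5 s baseline then 140 s kinetic read; Control set: DMSO and PEA EC100; Replication: single well for each compound.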
OX1R antag-2: OX1R (HCRTR1) antagonists, primary screen, fluorescence, CHO/OX1R cells, Fluo-8 calcium, orexin A; Orexin/Hypocretin receptor type 1 (Homo sapiens), O43613; Fluo-8 calcium fluorescence; inhibition, % at 5 µM; 0.43% of 330,000 active;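 active means inhibition above its plate's threshold, mean inhibition of all tested compounds on the plate plus 3 SD, cut at about 37% in these data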;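 further: 0% = orexin A challenge wells and 100% = SB-334867-A antagonist wells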
Active calls of the source: *.

`O=C1OC(Nc2ncccn2)c2ccccc21` (stereo unspecified) gave TAAR1 antagonist 4, CHO parental Ca -4, OX1R antag-1 6, GalR3 antag -5, TAAR1 agonist 16 and OX1R antag-2 -4.
CN(C)c1ccc(/C=C/c2ccc3ccccc3[n+]2C)cc1 was read as TAAR1 antagonist 1, CHO parental Ca 0, OX1R antag-1 163*, GalR3 antag 0, TAAR1 agonist 1 and OX1R antag-2 14.
For COc1ccc(CNC(=O)c2ccc(NC(=O)CC3SC(N4CCCCC4)=NC3=O)cc2)cc1 (stereo unspecified) the results were TAAR1 antagonist -1, CHO parental Ca -15, OX1R antag-1 -1, GalR3 antag 2, TAAR1 agonist 5 and OX1R antag-2 -16.
For CCn1c2ccccc2c2cc(NC(=O)CSc3nnc(-c4ccccc4OC)n3N)ccc21 the results were TAAR1 antagonist 37, CHO parental Ca -11, OX1R antag-1 56*, GalR3 antag -4, TAAR1 agonist 6 and OX1R antag-2 -10.
CN(C)CCOc1ccc(-c2c(-c3ccsc3)sc3ccccc23)cc1 was read as TAAR1 antagonist 29, CHO parental Ca 27, OX1R antag-1 -5, GalR3 antag -8, TAAR1 agonist 24 and OX1R antag-2 48.
`Cc1ccc2nc(SCc3nc4c(cnn4-c4ccccc4)c(=O)[nH]3)[nH]c2c1` gave TAAR1 antagonist 44, CHO parental Ca 39*, OX1R antag-1 90*, GalR3 antag 0, TAAR1 agonist 13 and OX1R antag-2 80*.
For CC(=O)Oc1ccccc1/C=C/c1ccc2ccccc2[n+]1C the results were TAAR1 antagonist -7, CHO parental Ca -15, OX1R antag-1 66*, GalR3 antag -6, TAAR1 agonist 4 and OX1R antag-2 -5.
Screening CSCCC(NC(=O)COc1ccccc1)C(=O)N(C)Cc1ccc(SC)cc1 (stereo unspecified) returned TAAR1 antagonist 52*, CHO parental Ca -17, OX1R antag-1 16, GalR3 antag -8, TAAR1 agonist 19 and OX1R antag-2 -3.
For CSc1nc2c(c(-c3ccc(O)cc3)c1C#N)CCC2 the results were TAAR1 antagonist 4, CHO parental Ca 48*, OX1R antag-1 38, GalR3 antag -4, TAAR1 agonist -2 and OX1R antag-2 9.
COC(=O)c1cc(C(=O)OC)cc(-n2c(C)cc(C(=O)CC#N)c2C)c1 was read as TAAR1 antagonist 2, CHO parental Ca -14, OX1R antag-1 11, GalR3 antag 1, TAAR1 agonist 5 and OX1R antag-2 8.
For CCOC(=O)C1CCN(C(=O)CNC(=O)c2nn(-c3ccc(OC)cc3OC)c(=O)c3ccccc23)CC1 the results were TAAR1 antagonist -3, CHO parental Ca -12, OX1R antag-1 10, GalR3 antag -9, TAAR1 agonist 1 and OX1R antag-2 -23.
Screening CN1CCCC1CCOC(C)(c1ccccc1)c1ccc(Cl)cc1 (stereo unspecified) returned TAAR1 antagonist -13, GalR3 antag -9 and TAAR1 agonist 33.
Cc1ccccc1OCCC(=O)OCC(=O)c1c(N)n(CC(C)C)c(=O)n(C)c1=O was read as TAAR1 antagonist 29, CHO parental Ca 46*, OX1R antag-1 41, GalR3 antag -3, TAAR1 agonist 9 and OX1R antag-2 27.
Screening CCCCNc1nc2c(c(=O)n(C)c(=O)n2C)n1CCC returned TAAR1 antagonist 14, CHO parental Ca -3, OX1R antag-1 15, GalR3 antag 1, TAAR1 agonist 1 and OX1R antag-2 -25.
Screening CS(=O)(=O)Nc1cccc(C2=NN(C(=O)c3ccc(F)cc3)C(c3cccs3)C2)c1 (stereo unspecified) returned TAAR1 antagonist -2, CHO parental Ca 2, OX1R antag-1 -6, GalR3 antag -9, TAAR1 agonist 7 and OX1R antag-2 -7.
CC(C)(CO)NCc1cccc(OCc2ccc(Cl)cc2)c1 was read as TAAR1 antagonist 8, CHO parental Ca -11, OX1R antag-1 2, GalR3 antag -7, TAAR1 agonist 11 and OX1R antag-2 -11.
Oc1ccccc1-c1cc(-c2cccc(F)c2)n[nH]1 was read as TAAR1 antagonist -1, CHO parental Ca 11, OX1R antag-1 41*, GalR3 antag -5, TAAR1 agonist 12 and OX1R antag-2 -4.
CC(C)n1c(-c2ccco2)csc1=Nc1cccnc1 was read as TAAR1 antagonist 11, CHO parental Ca 48*, OX1R antag-1 74*, GalR3 antag -8, TAAR1 agonist 6 and OX1R antag-2 36.
`COc1cc2sc3ccc(-c4ccc5[nH]ccc5c4)cc3c(=O)c2cc1OC` gave TAAR1 antagonist 41, CHO parental Ca 18, OX1R antag-1 41, GalR3 antag 12, TAAR1 agonist 2 and OX1R antag-2 30.
`O=C(Oc1c(Cl)cc(Cl)c2cccnc12)c1ccco1` gave TAAR1 antagonist -16, CHO parental Ca 34*, OX1R antag-1 36, GalR3 antag -3, TAAR1 agonist -1 and OX1R antag-2 44.
Screening CC(C)(CO)NCc1ccccc1OCC(=O)Nc1ccccc1 returned TAAR1 antagonist 8, CHO parental Ca -10, OX1R antag-1 16, GalR3 antag -1, TAAR1 agonist -1 and OX1R antag-2 5.
`COc1ccc(C(=O)Nc2cc(C(=O)c3ccccc3)c(C)oc2=O)cc1` gave TAAR1 antagonist 5, CHO parental Ca -11, OX1R antag-1 8, GalR3 antag -3, TAAR1 agonist 37 and OX1R antag-2 -9.
For Cc1cn([C@H]2C[C@H](O)[C@@H](/C=C/C(=O)NCc3ccccc3)O2)c(=O)[nH]c1=O the results were TAAR1 antagonist 2, GalR3 antag -4 and TAAR1 agonist 2.
Screening O=C1Nc2ccccc2OCc2c1cccc2[N+](=O)[O-] returned TAAR1 antagonist -15, CHO parental Ca 1, OX1R antag-1 40*, GalR3 antag -5, TAAR1 agonist 3 and OX1R antag-2 -8.
Screening O=C(Cn1cnc2ccccc21)N/N=C/C(Br)=C/c1ccccc1 returned TAAR1 antagonist 49*, CHO parental Ca 8, OX1R antag-1 7, GalR3 antag -6, TAAR1 agonist 15 and OX1R antag-2 11.
For O=C(NC(=S)NNC(=O)c1ccc(Cl)cc1Cl)c1cccnc1 the results were TAAR1 antagonist -9, CHO parental Ca -2, OX1R antag-1 10, GalR3 antag 4, TAAR1 agonist 2 and OX1R antag-2 -6.

Bioassay records from PubChem.
